Test results published in ChEMBL document CHEMBL1122078, “Inhibitors of blood platelet aggregation. Activity of some 1H-benz[de]isoquinolinecarboximidamides on the in vivo blood platelet aggregation induced by collagen” (J Med Chem, 1982).
≈ marks a conversion by molar mass, not a printed value. Where “and” joins values, the source holds several entries; their conditions need not be identical. Equal values may be shown once.

Assays:
[1] = system: Rattus norvegicus; experiment: (§1) Compound was tested in the rat after peroral administration for its ability to inhibit the in vivo blood platelet aggregation induced by collagen; type: functional
In short: (§2)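 Oral dosing of male Wistar rats at 0.2 mmol/kg/day for 5 days, alongside a placebo group. On day 5 under pentobarbitone anesthesia, collagen was infused via a cannula in the right common carotid artery. EDTA blood samples were taken 60 and 90 s after the start of infusion, and platelets were counted by Coulter counter. Value is the increase in circulating platelets relative to placebo, at 60 s unless stated.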

[2] = Aqueous solubility at room temperature; type: physicochemical; conditions: water; read-out: S
In short: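 Solubility in water, given in mg/mL, determined at room temperature.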

[3] = system: Rattus norvegicus; experiment: In vivo inhibition of blood platelet aggregation induced by collagen, intraperitoneal administration; type: functional
In short: (§3)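 Male Wistar rats dosed ip at 0.2 mmol/kg/day for 5 days, with a placebo group run in parallel. On day 5 rats were anesthetized with pentobarbitone (40-50 mg/kg ip) and collagen was infused through a cannula in the right common carotid. Blood was taken into EDTA at 60 and 90 s. Platelets were Coulter-counted after thrombo-oil separation. Read-out: rise in circulating platelets versus placebo, at 60 s unless noted.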

[4] = system: Rattus norvegicus; experiment: Compound was tested in the rat after peroral administration for its ability to inhibit the in vivo blood platelet aggregation induced by collagen; Only at 90s after collagen administration; type: organism-based; conditions: po; in short: as §2
[5] = system: Rattus norvegicus; experiment: as §1; type: ADME, organism-based; conditions: po; in short: as §2
[6] = system: Rattus norvegicus; experiment: (§4) Compound was tested in the rat after intraperitoneal administration for its ability to inhibit the in vivo blood platelet aggregation induced by collagen; Not determined because of toxicity; type: organism-based; conditions: ip; in short: as §3
[7] = system: Rattus norvegicus; experiment: Compound was tested in the rat after intraperitoneal administration for its ability to inhibit the in vivo blood platelet aggregation induced by collagen; type: ADME, organism-based; conditions: po, in the assay text read “oral” for “intraperitoneal”
[8] = system: Rattus norvegicus; experiment: Compound was tested in the rat after peroral administration for its ability to inhibit the in vivo blood platelet aggregation induced by collagen,; type: organism-based; conditions: po; in short: as §2
[9] = system: Rattus norvegicus; experiment: as §4; type: functional, organism-based; in short: as §3

| solubility [2] [µg/mL] | Compound | Increase [3] | further results |
| --- | --- | --- | --- |
| 60000 | Cl.Cl.N/C(=N\c1ccc(N)cc1)N1Cc2cccc3cccc(c23)C1 |  | Increase [1]: 8% |
| 5000 | Cc1ccc2c3c(cccc13)CN(C(=N)NO)C2.Cl | 16% and 14% |  |
| < 3000 | C/N=C(\N)N1Cc2cccc3c2C(CCC3)C1 (stereo not given) |  | Increase [1]: 30% and 12% |
| < 3000 | Br.N/C(=N\c1ccc(C(=O)O)cc1)N1Cc2cccc3c2C(CCC3)C1 (stereo not given) |  | Increase [1]: 2% |
| 25000 (≈ 104 mM) | C/N=C(/NC)N1Cc2cccc3cccc(c23)C1 | 1% |  |
| 10000 | Cl.N/N=C(/N)N1Cc2cccc3cccc(c23)C1 |  |  |
| 4000 | CN(C)c1ccc(NC(=N)N2Cc3cccc4c3C(CCC4)C2)cc1.Cl (stereo not given) |  | Increase [1]: 4% |
| 60000 | Cl.N/N=C(/N)N1Cc2cccc3c2C(CCC3)C1 (stereo not given) |  |  |
| 17000 | COc1ccc2c3c1CCCC3CN(C(=N)N)C2.Cl (stereo not given) |  |  |
| 18000 | Cc1ccc2c3c1CCCC3CN(C(=N)NO)C2.Cl (stereo not given) | 45% |  |
| 3000 | Cl.N/C(=N\O)N1Cc2cccc3c(Cl)ccc(c23)C1 | 44% and 18% |  |
| < 5000 | COc1ccc(NC(=N)N2Cc3cccc4cccc(c34)C2)cc1 | -2% |  |
| 25000 | CN(C)/N=C(/N)N1Cc2cccc3cccc(c23)C1.Cl |  | Increase [1]: -2% |
| 18000 | COc1cc2c3c(cccc3c1)CN(C(=N)NO)C2.Cl |  | Increase [1]: -5% |
| 60000 | Cl.N=C(N)N1Cc2cccc3c2C(CCC3)C1 (stereo not given) |  |  |
| > 50000 | COc1cc2c3c(c1OC)CCCC3CN(C(=N)NO)C2.Cl (stereo not given) |  |  |
| < 3000 | N#CNC(=N)N1Cc2cccc3c2C(CCC3)C1 (stereo not given) | 1% |  |

| solubility [2] [µg/mL] | Compound | Increase [3] | further results |
| --- | --- | --- | --- |
| 5000 | COc1ccc2c3c1CCCC3CN(C(=N)NO)C2.Cl (stereo not given) | 70% | Increase [4]: 8% |
| < 5000 | N/C(=N\c1ccc(N)cc1)N1Cc2cccc3c2C(CCC3)C1 (stereo not given) |  | Increase [5]: 8%; Increase [6]: Toxic |
| 35000 | CC(=O)NC(=N)N1Cc2cccc3cccc(c23)C1.Cl | 17% |  |
| < 3000 | N=C(Nc1ccccc1)N1Cc2cccc3c2C(CCC3)C1 (stereo not given) | -11% |  |
| < 3000 | N=C(Nc1ccc(S(N)(=O)=O)cc1)N1Cc2cccc3c2C(CCC3)C1 (stereo not given) |  | Increase [1]: 3% |
| < 3000 | Cl.N=C(Nc1ccc(C(N)=O)cc1)N1Cc2cccc3c2C(CCC3)C1 (stereo not given) |  | Increase [1]: 7% |
| 16000 | Cc1ccc2c3c1CCCC3CN(C(=N)N)C2.Cl (stereo not given) |  | Increase [6]: Toxic; Increase [7]: 16% |
| 12000 | Cl.N/C(=N\O)N1Cc2cccc3c2C(CCC3)C1 (stereo not given) | 42% and 23% |  |
| 2500 | Cl.N=C(N)N1Cc2cccc3c(Cl)ccc(c23)C1 |  | Increase [6]: Toxic |
| < 3000 | COc1ccc(NC(=N)N2Cc3cccc4c3C(CCC4)C2)cc1 (stereo not given) |  | Increase [5]: 7%; Increase [6]: Toxic |
| 10000 | Cl.N=C(N)N1Cc2cccc3cccc(c23)C1 | 38% and 28% |  |
| 20000 (≈ 82.2 mM) | C/N=C(\NC)N1Cc2cccc3c2C(CCC3)C1 (stereo not given) | 2% |  |
|  | N/C(=N\c1ccc([N+](=O)[O-])cc1)N1Cc2cccc3c2C(CCC3)C1 (stereo not given) |  | Increase [8]: -7%; Increase [9]: Toxic |
| < 4000 | N=C(Nc1ccc(Cl)cc1)N1Cc2cccc3c2C(CCC3)C1 (stereo not given) |  | Increase [1]: 7% |
|  | CC(C)=N/N=C(\N)N1Cc2cccc3c2C(CCC3)C1.Cl (stereo not given) |  | Increase [8]: 0%; Increase [9]: Toxic |
| 4000 | Cl.N/C(=N\O)N1Cc2cccc3cccc(c23)C1 | 36% and 23% |  |
